According to ChEMBL document CHEMBL4364258, “Discovery of novel benzofuran-based compounds with neuroprotective and immunomodulatory properties for Alzheimer's disease treatment” (Eur J Med Chem, 2019):
Activity calls are given as the source filed them. The calls are words filed in the database; no cut-off is given here.

How the values were obtained:
[1] = biological target: T1, Cannabinoid receptor 1 (Homo sapiens, UniProt P21554); experiment: Displacement of 3[H]-CP55940 from human recombinant CB1 receptor expressed in HEK293 cell membranes measured after 90 mins by Cheng-Prusoff equation analysis
T1 sequence (P21554 whole entry): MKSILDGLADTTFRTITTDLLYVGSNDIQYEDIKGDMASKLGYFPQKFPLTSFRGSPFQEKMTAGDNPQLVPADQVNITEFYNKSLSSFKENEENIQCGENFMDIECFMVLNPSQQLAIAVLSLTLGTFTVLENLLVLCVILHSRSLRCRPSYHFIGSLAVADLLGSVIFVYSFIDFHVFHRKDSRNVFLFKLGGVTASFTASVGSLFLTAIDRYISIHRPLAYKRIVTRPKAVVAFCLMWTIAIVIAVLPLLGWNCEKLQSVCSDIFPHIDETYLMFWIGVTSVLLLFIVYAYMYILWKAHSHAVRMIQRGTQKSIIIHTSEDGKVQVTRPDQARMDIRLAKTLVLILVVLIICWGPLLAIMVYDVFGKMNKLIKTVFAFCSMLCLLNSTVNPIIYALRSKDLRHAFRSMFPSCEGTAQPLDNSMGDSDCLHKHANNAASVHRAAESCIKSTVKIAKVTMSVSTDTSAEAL

[2] = species: Homo sapiens; experiment: Selectivity index, ratio of Ki for displacement of 3[H]-CP55940 from human recombinant CB1 receptor expressed in HEK293 cell membranes to Ki for displacement of 3[H]-CP55940 from human recombinant CB2 receptor expressed in HEK293 cell membranes
[3] = biological target: T2, Cannabinoid receptor 2 (Homo sapiens, UniProt P34972); experiment: Displacement of 3[H]-CP55940 from human recombinant CB2 receptor expressed in HEK293 cell membranes measured after 90 mins
T2 sequence (P34972 whole entry): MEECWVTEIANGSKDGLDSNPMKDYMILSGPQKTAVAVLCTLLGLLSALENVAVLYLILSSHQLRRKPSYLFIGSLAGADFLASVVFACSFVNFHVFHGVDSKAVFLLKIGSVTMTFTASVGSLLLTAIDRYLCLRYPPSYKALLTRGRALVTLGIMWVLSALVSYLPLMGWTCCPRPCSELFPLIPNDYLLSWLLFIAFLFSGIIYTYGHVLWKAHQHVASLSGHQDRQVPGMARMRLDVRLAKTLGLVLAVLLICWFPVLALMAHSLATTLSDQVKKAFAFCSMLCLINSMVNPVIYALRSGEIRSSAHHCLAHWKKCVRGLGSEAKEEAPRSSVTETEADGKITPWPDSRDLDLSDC

[4] = biological target: T2, Cannabinoid receptor 2; experiment: Displacement of 3[H]-CP55940 from human recombinant CB2 receptor expressed in HEK293 cell membranes measured after 90 mins by Cheng-Prusoff equation analysis
[5] = biological target: T1, Cannabinoid receptor 1; experiment: Displacement of 3[H]-CP55940 from human recombinant CB1 receptor expressed in HEK293 cell membranes measured after 90 mins
[6] = biological target: T3, Cholinesterase (Homo sapiens, UniProt P06276); experiment: Inhibition of human recombinant BuChE at 25 uM using butyrylthiocholine iodide as substrate preincubated for 20 mins followed by substrate addition by Ellman's spectrophotometric method relative to control
T3 sequence (P06276 whole entry): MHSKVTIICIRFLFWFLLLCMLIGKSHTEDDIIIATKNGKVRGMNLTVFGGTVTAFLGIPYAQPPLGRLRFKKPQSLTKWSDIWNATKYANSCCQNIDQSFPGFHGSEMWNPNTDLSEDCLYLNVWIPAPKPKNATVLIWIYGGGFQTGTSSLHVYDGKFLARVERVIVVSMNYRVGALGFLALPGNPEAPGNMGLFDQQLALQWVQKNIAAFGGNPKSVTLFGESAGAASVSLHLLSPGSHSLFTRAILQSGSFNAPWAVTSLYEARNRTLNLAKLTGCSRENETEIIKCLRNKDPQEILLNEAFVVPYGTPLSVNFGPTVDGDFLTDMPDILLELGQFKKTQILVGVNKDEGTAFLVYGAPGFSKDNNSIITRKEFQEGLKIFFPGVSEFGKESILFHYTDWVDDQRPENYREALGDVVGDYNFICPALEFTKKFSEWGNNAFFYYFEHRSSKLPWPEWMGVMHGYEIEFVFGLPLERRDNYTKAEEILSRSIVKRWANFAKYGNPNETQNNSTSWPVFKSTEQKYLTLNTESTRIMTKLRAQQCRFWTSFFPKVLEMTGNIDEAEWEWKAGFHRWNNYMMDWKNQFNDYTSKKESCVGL

[7] = system: SH-SY5Y; experiment: Cytotoxicity against human SH-SY5Y cells assessed as effect on cell viability up to 5 uM after 24 hrs by MTT assay; assay type: cell-based
Outline: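 SH-SY5Y cells grown in DMEM with 10% FBS, 2 mM L-glutamine and penicillin/streptomycin, seeded 2×10^4 cells/well, 24 h, then exposed 24 h to 1.25–40 µM. Viability read as MTT reduction: MTT 0.5 mg/mL in HBSS 2 h at 37 °C, formazan dissolved in isopropanol, absorbance 570 nm (reference 690 nm).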

[8] = system: SH-SY5Y; experiment: Neuroprotection against amyloid beta (1 to 42) induced toxicity in human SH-SY5Y cells after 4 hrs by MTT assay; assay type: functional, cell-based
Outline: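 SH-SY5Y cells seeded 3×10^4/well, 24 h, then treated 4 h with Aβ1-42 oligomers (10 µM) plus compound at 0.625–5.0 µM. Read by MTT formazan exocytosis assay: MTT 0.5 mg/mL in HBSS 1 h at 37 °C, intracellular formazan dissolved in 1% Tween 20, absorbance 570 nm (reference 690 nm). At least three independent experiments.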

[9] = system: N9; experiment: Immunomodulatory activity in LPS-induced mouse N9 cells assessed as reduction in TREM2 expression at 5 uM after 24 hrs by Western blotting analysis relative to control; assay type: functional, cell-based
Outline: (§1)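 N9 microglia on poly-L-lysine in DMEM high glucose with 10% FBS, plated 2.5×10^5 cells/35 mm dish. Activated with LPS 100 ng/mL together with 0, 5 or 10 µM compound in serum-free DMEM for 24 h. Lysates run on 12.5% SDS-PAGE and immunoblotted for iNOS or TREM2, with GAPDH as loading control, ECL detection. Densitometry given as % of LPS alone, three experiments.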

[10] = system: N9; experiment: Immunomodulatory activity in LPS-induced mouse N9 cells assessed as reduction in iNOS expression at 5 uM after 24 hrs by Western blotting analysis relative to control; assay type: functional; details: N9, 24 h; outline: as §1
[11] = biological target: T3, Cholinesterase; experiment: Inhibition of human recombinant BuChE using butyrylthiocholine iodide as substrate preincubated for 20 mins followed by substrate addition by Ellman's spectrophotometric method
[12] = biological target: T2, Cannabinoid receptor 2; experiment: Inverse agonist activity at recombinant human CB2R expressed in CHOK1 cells assessed as increase in NKH477-stimulated intracellular cAMP levels after 30 mins by chemiluminescent based cAMP Hunter assay; assay type: functional, cell-based
Outline: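 CHO-K1 cells stably expressing human CB2R, 30,000 cells/well, held overnight. Compound dose-response with NKH-477 (forskolin analogue, 25 µM) for 30 min at 37 °C. cAMP measured by enzyme-fragment-complementation chemiluminescence. Normalized with NKH-477 alone = 100%. Three independent experiments in triplicate, mean ± SEM.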

[13] = biological target: T2, Cannabinoid receptor 2; experiment: Inverse agonist activity at recombinant human CB2R expressed in CHOK1 cells assessed as increase in NKH477-stimulated intracellular cAMP levels preincubated for 15 mins followed by CB2 agonist JWH-133 addition and measured after 30 mins by chemiluminescent based cAMP Hunter assay; assay type: functional, cell-based
[14] = biological target: T2, Cannabinoid receptor 2; experiment: Potency index, ratio of SR144528 Ki to compound Ki for displacement of 3[H]-CP55940 from human recombinant CB2
[15] = biological target: T3, Cholinesterase; experiment: Potency index, ratio of galanthamine IC50 to compound IC50 for inhibition of human recombinant BuChE
[16] = system: N9; experiment: Downregulation of total GAPDH in LPS-induced mouse N9 cells at 5 uM after 24 hrs by Western blotting analysis; assay type: ADME, cell-based; details: n9, 24 h; outline: as §1

Row | Structure (SMILES) | Ki [1] | Ratio Ki [2] | IC50 [3] | Ki [4] | IC50 [5] | inhibition [6] | Activity [7] | Activity [8] | Activity [9] | inhibition at 5 µM [10] | IC50 [11] | Activity [12] | Activity [13] | Ratio Ki [14] | Ratio IC50 [15] | Activity [16]
1 | CCCCCCCNc1ccc(C(=O)c2c(-c3ccc(OC)cc3)oc3ccccc23)cc1 | 1.66 µM | 4 | 1.54 µM | 0.41 µM | 5.84 µM | 30.2% | – | – | – | – | – | – | – | – | – | –
2 | COc1ccc(-c2oc3ccccc3c2C(=O)c2ccc(NCc3ccc(F)cc3)cc2)cc1 | 0.78 µM | 39 | 0.07 µM | 0.02 µM | 3.21 µM | 60.8% | Non-Toxic | Dose-dependent effect | inactive | 83% | – | – | – | – | – | –
3 | COc1ccc(-c2oc3ccccc3c2C(=O)c2ccc(OCCN(C)Cc3ccccc3)cc2)cc1 | 0.43 µM | 0.6 | 2.63 µM | 0.69 µM | 1.52 µM | 65% | – | – | – | – | 14 µM | – | – | – | – | –
4 | COc1ccc(-c2oc3ccccc3c2C(=O)c2ccc(NCc3ccccc3)cc2)cc1 | > 10 µM | > 59 | 0.66 µM | 0.17 µM | > 10 µM | < 10% | – | – | – | – | – | – | – | – | – | –
5 | COc1ccc(-c2oc3ccccc3c2C(=O)c2ccc(N(Cc3ccc(F)cc3)Cc3ccc(F)cc3)cc2)cc1 | > 10 µM | > 23 | 1.65 µM | 0.43 µM | > 10 µM | 75% | – | – | – | – | 6.03 µM | – | – | – | – | –
6 | COc1ccc(-c2oc3ccccc3c2C(=O)c2ccc(N(Cc3ccccc3)Cc3ccccc3)cc2)cc1 | > 10 µM | > 11 | 3.64 µM | 0.92 µM | > 10 µM | 30.9% | – | – | – | – | – | – | – | – | – | –
7 | COc1ccc(-c2oc3ccccc3c2C(=O)c2ccc(N(Cc3cc(F)cc(F)c3)Cc3cc(F)cc(F)c3)cc2)cc1 | > 10 µM | – | > 10 µM | > 10 µM | > 10 µM | 67% | – | – | – | – | 11.7 µM | – | – | – | – | –
8 | COc1ccc(CNc2ccc(C(=O)c3c(-c4ccc(OC)cc4)oc4ccccc34)cc2)cc1 | > 10 µM | > 10 | 3.86 µM | 1.02 µM | > 10 µM | < 10% | – | – | – | – | – | – | – | – | – | –
9 | CCCCCNc1ccc(C(=O)c2c(-c3ccc(OC)cc3)oc3ccccc23)cc1 | 0.08 µM | 1.1 | 0.26 µM | 0.07 µM | 0.3 µM | 72.2% | – | – | – | – | 3.9 µM | – | – | – | – | –
10 | COc1ccc(-c2oc3ccccc3c2C(=O)c2ccc(N(C)Cc3ccc(F)cc3)cc2)cc1 | 0.02 µM | 7.4 | 0.01 µM | 0.0027 µM | 0.08 µM | < 10% | Non-Toxic | – | inactive | 60% | – | Active | Dose-dependent effect | 600 | – | –
11 | COc1ccc(-c2oc3ccccc3c2C(=O)c2ccc(OCCCCCN(C)Cc3ccccc3)cc2)cc1 | 1.76 µM | – | > 10 µM | > 10 µM | 7.2 µM | > 90% | – | – | – | – | 1.09 µM | – | – | – | 19 | –
12 | COc1ccc(-c2oc3ccccc3c2C(=O)c2ccc(NCc3ccc(C#N)cc3)cc2)cc1 | 2.6 µM | 130 | 0.09 µM | 0.02 µM | 9.12 µM | < 10% | – | – | – | – | – | – | – | – | – | –
13 | COc1ccc(-c2oc3ccccc3c2C(=O)c2ccc(-n3cc(COc4cccc(F)c4)nn3)cc2)cc1 | > 10 µM | – | > 10 µM | > 10 µM | > 10 µM | < 10% | – | – | – | – | – | – | – | – | – | –
14 | COc1ccc(-c2oc3ccccc3c2C(=O)c2ccc(OCCCN(C)Cc3ccccc3)cc2)cc1 | 0.5 µM | 4.2 | 0.44 µM | 0.12 µM | 2.06 µM | 35% | – | – | – | – | 135 µM | – | – | – | – | –
15 | COc1ccc(-c2oc3ccccc3c2C(=O)c2ccc(OCCCCN(C)Cc3ccccc3)cc2)cc1 | 0.86 µM | – | > 10 µM | > 10 µM | 3.52 µM | 35.2% | – | – | – | – | 219 µM | – | – | – | – | –
16 | COc1ccc(-c2oc3ccccc3c2C(=O)c2ccc(NCc3ccccn3)cc2)cc1 | > 10 µM | > 7.5 | 5.09 µM | 1.34 µM | > 10 µM | 15.3% | – | – | – | – | – | – | – | – | – | –
17 | CN(CCCCCCCOc1ccc(-c2oc3ccccc3c2C(=O)c2ccccc2)cc1)Cc1ccccc1 | – | – | – | – | – | – | – | – | – | – | – | – | – | – | – | Toxic
18 | COc1ccc(-c2oc3ccccc3c2C(=O)c2ccc(NCC3CC3)cc2)cc1 | 0.47 µM | 4.3 | 0.41 µM | 0.11 µM | 1.67 µM | 22.4% | – | – | – | – | – | – | – | – | – | –
19 | COc1ccc(-c2oc3ccccc3c2C(=O)c2ccc(NCc3cc(F)cc(F)c3)cc2)cc1 | > 10 µM | > 33 | 1.15 µM | 0.3 µM | > 10 µM | < 10% | – | – | – | – | – | – | – | – | – | –
